Compounds with a hit are over-represented: about 1.8% of the library has one in this group of screens.
CHRM4 PAM: CHRM4 positive allosteric modulation; CHO-K1 hM4/Gqi5, Fluo-8 calcium fluorescence, ACh EC20; 0% = ACh EC20, 100% = maximal ACh; activation, % at 3 µM; actives 0.4% (n = 360,000);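 active = activation above its plate's cutoff, the mean activation of sample wells plus 3 SD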
M5 antag: blocks acetylcholine activation of human M5 receptor; inhibition, % at 3 µM; CHO-hM5 cells, Fluo-8 calcium fluorescence, ACh EC80; actives 0.59% (n = 360,000); P08912;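 active = inhibition above a per-plate cutoff, the mean of that plate's test compounds plus 3 SD, cut at about 27% in these data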;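 also: 0% = acetylcholine EC80 with DMSO and 100% = DMSO without agonist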
Target sequence (P08912 whole entry, looked up): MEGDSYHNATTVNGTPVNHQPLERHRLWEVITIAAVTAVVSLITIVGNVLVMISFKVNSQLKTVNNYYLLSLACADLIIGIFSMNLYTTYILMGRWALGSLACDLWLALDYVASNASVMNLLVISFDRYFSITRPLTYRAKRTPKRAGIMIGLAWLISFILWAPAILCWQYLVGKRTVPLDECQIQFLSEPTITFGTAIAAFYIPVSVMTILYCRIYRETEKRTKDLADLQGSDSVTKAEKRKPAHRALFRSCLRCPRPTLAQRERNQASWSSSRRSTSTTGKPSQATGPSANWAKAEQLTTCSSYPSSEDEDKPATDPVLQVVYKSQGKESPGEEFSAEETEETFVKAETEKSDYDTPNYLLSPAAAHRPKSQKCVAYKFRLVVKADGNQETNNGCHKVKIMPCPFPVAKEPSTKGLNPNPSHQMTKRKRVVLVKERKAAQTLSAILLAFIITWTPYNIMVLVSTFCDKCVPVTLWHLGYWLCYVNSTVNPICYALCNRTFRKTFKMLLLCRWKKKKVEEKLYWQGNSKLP
M5 PAM: potentiates acetylcholine response at human M5 receptor; P08912; CHO-K1 hM5, Fluo-8 calcium, ACh EC20 PAM; 0% = ACh EC20, 100% = ACh EC100; activation, % at 3 µM; actives 0.3% (n = 360,000); AID 624038;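 active = activation above the run cutoff, the mean activation of all test compounds plus 3 SD, cut at about 18% in these data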
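Assay system: CHO-K1 hM5 cells / Incubation: Fluo-8 loading 80 min at 37 °C plus 30 min room temperature / Technique: Fluo-8 calcium dye fluorescence, kinetic read / Repeats: single replicate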
CHRM5 agonist: CHRM5 agonism in calcium assay. P08912. CHO-K1 hM5 cells, Fluo-8 calcium fluorescence; 0% DMSO wells, 100% maximal acetylcholine response. activation, % at 3 µM. actives 0.19% (n = 360,000). AID 624037;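 active = activation above the run's mean over test compounds plus 3 SD, cut at about 23% in these data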;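 also: signal is peak over basal fluorescence ratio across the kinetic read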
M4 ag: agonists of human muscarinic M4 receptor (CHRM4); P08173; CHO-K1 hM4/Gqi5, Fluo-8 calcium fluorescence; vehicle 0%, full acetylcholine response 100%; activation, % at 3 µM; actives 0.14% (n = 360,000);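 active = activation above the run mean over all test wells plus 3 SD, cut at about 32% in these data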;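 also: peak over basal fluorescence ratio per well then scaled between controls; 0% = DMSO wells and 100% = acetylcholine at EC100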
M4 antag: blocks acetylcholine activation of human M4 receptor; CHO-hM4 cells, ACh EC80, Fluo-8 calcium fluorescence; AID 624125; actives 0.73% (n = 360,000); P08173; inhibition, % at 3 µM;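 active = inhibition above its plate's cutoff, the mean inhibition of sample wells plus 3 SD, cut at about 27% in these data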;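 also: 0% = acetylcholine EC80 with DMSO and 100% = DMSO without agonist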
Starred values were filed as active, the others as inactive.

SMILES	CHRM4 PAM	M5 antag	M5 PAM	CHRM5 agonist	M4 ag	M4 antag
COC(=O)CNC(=O)CSc1ccccn1	-1.7	2.6	3.6	2.3	0.9	1.1
Cc1ccccc1C(=O)N1CCN(c2ccc(NC(=O)CSc3ccc(Cl)cc3)cc2)CC1	-11.5	21.4	-15.6	4.3	19.2	26.8*
COc1ccccc1C(C)NCC(=O)NCc1ccc(C)cc1 (stereo unspecified)	0.2	1.7	2.4	-7.8	1.4	-1.8
COC(=O)c1[nH]c2ccc(F)cc2c1NS(=O)(=O)c1ccc(OC)cc1	-12.7	1.1	-6.5	-2.5	7.9	29.4*
CC(=O)OCC(=O)C1(O)CCC2C3CCC4CC(O)CCC4(C)C3C(=O)CC21C (stereo unspecified)	1.6	8.0	-5.3	3.0	3.2	-4.3
CCn1c(CNc2ccc(C)cc2)nnc1SCC(=O)NCc1ccccc1	30.6*	2.7	-0.9	-4.9	1.0	1.0
COC(=O)c1c(C)oc2ccc(N(C(=O)c3ccncc3)S(=O)(=O)c3ccc4ccccc4c3)cc12	-9.6	25.4	-14.8	0.9	7.1	33.1*
COc1ccccc1CNc1nc(NCc2ccccc2OC)c2sccc2n1	-9.7	25.4	-13.9	3.2	12.4	10.5
CC1CN(S(=O)(=O)c2cccc3nsnc23)CC(C)O1 (stereo unspecified)	-9.3	1.7	5.0	-1.6	0.3	26.5*
O=C(NC1CC1)C1CCN(C2CCN(C(=O)/C=C/c3cccc(F)c3F)CC2)CC1	8.9	5.4	2.6	-5.0	0.5	-11.3
CSC1=NSC2=NC(=O)/C(=C/c3coc4ccc(O)cc4c3=O)C(=N)N12	-8.0	28.1*	-4.9	52.5*	26.2	20.2
COC(=O)c1cccc(NC(=O)CCNC(=O)c2ccco2)c1	-2.0	14.1	-1.9	-2.7	4.2	-8.8
CCOC(=O)CSc1nc2c(cnn2-c2ccc(C)cc2)c(=O)[nH]1	19.1*	-6.3	1.5	-6.5	1.0	-22.2
N=C1/C(=C\c2coc3ccccc3c2=O)C(=O)N=C2SC(c3ccncc3)=NN12	-36.6	51.5*	-33.8	65.0*	41.2*	28.3*
CCOC(=O)CSc1nnc(NC(=O)CCc2ccccc2)s1	21.3*	-1.0	7.0	-4.2	0.6	7.2
CC1(C(O)(C#CC[N+]2(C)CCCCC2)c2ccccc2)CCCC1 (stereo unspecified)	-20.7	99.5*	-20.4	-10.0	0.5	98.8*
CC(=O)c1cccc(S(=O)(=O)NC2CCSc3ccccc32)c1 (stereo unspecified)	-2.9	9.9	-0.7	-1.6	2.1	8.9
CCOC(=O)C1CCN(c2ncnc3c(C)csc23)CC1	-46.3	19.5	-31.5	5.8	21.9	34.7*
CCN(CC)S(=O)(=O)c1ccc(Cl)c(C(=O)Nc2ccc(Cl)cc2[N+](=O)[O-])c1	-22.0	30.0*	-16.0	2.5	10.2	24.8
CCN(Cc1ccccc1)C(=O)C1CCN(S(=O)(=O)c2ccc3c(c2)OCCO3)CC1	1.4	1.4	-2.9	36.8*	4.7	-2.0
O=C1CCCN2N=C(SCC(=O)Nc3cccc(C(F)(F)F)c3)SC2=N1	-14.3	35.9*	-12.8	5.8	13.8	12.1
CCCC12CN3CCN(CC(C3)/C1=N\NC(=O)c1ccc(C(C)(C)C)cc1)C2	5.5	-3.7	1.5	-0.2	1.4	-9.2
COC(=O)c1ccc(NC(=O)Nc2ccc(F)cc2)cc1	-9.5	21.2	-16.6	6.4	14.1	13.2
COc1ccc(N2CCN(C(=O)CCS(=O)(=O)c3ccc4c(c3)NC(=O)CO4)CC2)cc1	-3.0	9.4	-3.2	-1.5	4.0	8.8
COc1ccc(-c2cc(C(=O)N3CCN(c4ncccn4)CC3)c3ccccc3n2)c(OC)c1	-11.0	20.2	-17.2	4.4	10.8	15.8
CCCCn1c(N)c(N(CC(C)C)C(=O)CCS(=O)(=O)c2ccc(C)cc2)c(=O)[nH]c1=O	13.7	-0.3	-1.8	-2.7	1.2	-20.8
COc1cc(C2C=C(C34CC5CC(CC(C5)C3)C4)NC(=S)N2)cc(OC)c1OC (stereo unspecified)	-11.7	6.7	-13.7	-7.4	-1.5	19.0

Screens: PubChem, The Scripps Research Institute Molecular Screening Center
